# Reference: ChEMBL document CHEMBL1641600, “Novel bifunctional alkylating agents, 5,10-dihydropyrrolo[1,2-b]isoquinoline derivatives, synthesis and biological activity” (Bioorg Med Chem, 2011)
# Legend:
# CCRF-CEM [1] = test: Cytotoxicity against Taxol-resistant human CCRF-CEM cells after 72 hrs by XTT assay; type: functional, cell-based
# Outline: (§1)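 Leukemic CCRF-CEM and its Taxol- and vinblastine-resistant sublines exposed 72 h to six or seven drug concentrations. XTT with phenazine methosulfate added for 6 h at 37 °C; absorbance read at 450 and 630 nm. IC50 obtained from dose-effect data by the median-effect principle.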
# CCRF-CEM [2] = test: Ratio of IC50 for Taxol-resistant human CCRF-CEM cells to IC50 for human CCRF-CEM cells
# CCRF-CEM [3] = test: Cytotoxicity against human CCRF-CEM cells after 72 hrs by XTT assay; type: functional, cell-based; outline: as §1
# CCRF-CEM [4] = test: Cytotoxicity against vinblastine-resistant human CCRF-CEM cells after 72 hrs by XTT assay; type: functional, cell-based; outline: as §1
# MX1 = test: Cytotoxicity against human MX1 cells after 72 hrs by SRB assay; type: functional, cell-based; conditions: MX1, 72 h
# Outline: (§2)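 MX-1 breast and HCT-116 colon carcinoma cells exposed 72 h to six or seven drug concentrations. Growth measured by SRB assay with microplate absorbance. IC50 obtained from dose-effect data by the median-effect principle.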
# HCT-116 = test: Cytotoxicity against human HCT116 cells after 72 hrs by SRB assay; type: functional, cell-based; conditions: HCT-116, 72 h; outline: as §2
# [5] = Cytotoxicity against human OECM1 cells after 72 hrs by Alamar blue assay; type: functional, cell-based; conditions: OECM1, 72 h
# Outline: (§3)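 H1299, PC3, OECM1 and U87 cells exposed 72 h to six or seven drug concentrations. Alamar blue added for 6 h at 37 °C; absorbance read at 570 and 600 nm. IC50 obtained from dose-effect data by the median-effect principle.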
# PC-3 = test: Cytotoxicity against human PC3 cells after 72 hrs by Alamar blue assay; type: functional, cell-based; conditions: PC-3, 72 h; outline: as §3
# [6] = Cytotoxicity against human U87 cells after 72 hrs by Alamar blue assay; type: functional, cell-based, U-87MG ATCC; conditions: U-87 MG; outline: as §3
# [7] = Cytotoxicity against human H1299 cells after 72 hrs by Alamar blue assay; type: functional, cell-based; conditions: NCI-H1299, 72 h; outline: as §3
Structure (SMILES),IC50 (CCRF-CEM [1]) [nM],Ratio IC50 (CCRF-CEM [2]),IC50 (CCRF-CEM [3]) [nM],IC50 (CCRF-CEM [4]) [nM],IC50 (MX1) [nM],IC50 (HCT-116) [nM],IC50 [5] [nM],IC50 (PC-3) [nM],IC50 [6] [nM],IC50 [7] [nM]
CC(C)NC(=O)OCc1c(COC(=O)NC(C)C)c(-c2ccccc2)n2c1Cc1ccccc1C2,230,0.5,450,250,–,–,–,–,–,–
CNC(=O)OCc1c(COC(=O)NC)c(-c2ccc(F)c(F)c2)n2c1Cc1ccccc1C2,450,0.91,490,470,2730,360,–,–,–,–
CCNC(=O)OCc1c(COC(=O)NCC)c(-c2ccc(F)c(F)c2)n2c1Cc1ccccc1C2,1250,0.6,2080,670,–,–,–,–,–,–
COc1ccc(-c2c(COC(=O)NC(C)C)c(COC(=O)NC(C)C)c3n2Cc2ccccc2C3)cc1OC,600,0.46,1290,770,–,–,–,–,–,–
OCc1c(CO)c(-c2ccc(Cl)c(Cl)c2)n2c1Cc1ccccc1C2,4820,0.57,8440,6420,–,–,–,–,–,–
CC(C)NC(=O)OCc1c(COC(=O)NC(C)C)c(-c2ccc(F)cc2)n2c1Cc1ccccc1C2,230,0.3,760,230,1170,630,11000,12300,36900,8130
OCc1c(CO)c(-c2ccc(F)c(F)c2)n2c1Cc1ccccc1C2,1260,1.11,1140,950,6990,3210,–,–,–,–
CCNC(=O)OCc1c(COC(=O)NCC)c(-c2ccc(OC)cc2)n2c1Cc1ccccc1C2,220,0.58,370,350,1270,750,10500,18500,17100,27600
CNC(=O)OCc1c(COC(=O)NC)c(-c2ccc(OC)cc2)n2c1Cc1ccccc1C2,130,0.72,180,90,1330,1070,–,–,–,–
COc1ccc(-c2c(CO)c(CO)c3n2Cc2ccccc2C3)cc1,250,1.02,230,110,1990,1130,6120,10900,10600,13900
CC[C@]1(O)C[C@@H]2CN(CCc3c([nH]c4ccccc34)[C@@](C(=O)OC)(c3cc4c(cc3OC)N(C)[C@H]3[C@@](O)(C(=O)OC)[C@H](OC(C)=O)[C@]5(CC)C=CCN6CC[C@]43[C@@H]65)C2)C1 [VINBLASTINE],–,106.2,–,–,–,–,–,–,–,–
OCc1c(CO)c(-c2ccc(F)cc2)n2c1Cc1ccccc1C2,880,1.72,510,490,4010,2460,6990,5930,23200,8760
CCNC(=O)OCc1c(COC(=O)NCC)c(-c2ccc(F)cc2)n2c1Cc1ccccc1C2,430,1.39,310,570,1510,790,12500,9590,28400,3940
CNC(=O)OCc1c(COC(=O)NC)c2n(c1C)Cc1ccccc1C2,110,0.86,130,80,1680,1170,–,–,–,–
CCc1c(COC(=O)NC(C)C)c(COC(=O)NC(C)C)c2n1Cc1ccccc1C2,320,0.56,570,180,–,–,–,–,–,–
CCc1c(CO)c(CO)c2n1Cc1ccccc1C2,210,1.15,180,190,–,–,–,–,–,–
OCc1c(CO)c(-c2ccc(Cl)cc2)n2c1Cc1ccccc1C2,770,1.28,600,720,3280,3060,12000,9850,26700,24700
CCNC(=O)OCc1c(COC(=O)NCC)c(-c2ccc(OC)c(OC)c2)n2c1Cc1ccccc1C2,810,0.75,1070,650,–,–,–,–,–,–
